# Assay results reported in ChEMBL document CHEMBL2146434, “Synthesis and biological evaluation of new amino acid and dipeptide derivatives of neocryptolepine as anticancer agents” (J Med Chem, 2012).
# Assays:
# [1] = test system: Lewis lung carcinoma cell line; assay: Antineoplastic activity against mouse LLC cells xenografted in C57BL/6 mouse assessed as tumor growth inhibition at 100 mg/kg/day measured on day 19; conditions: 456 h, read-out: TGI
# [2] = test system: Lewis lung carcinoma cell line; assay: Antineoplastic activity against mouse LLC cells xenografted in C57BL/6 mouse assessed as tumor growth inhibition at 100 mg/kg/day measured on day 14; conditions: 336 h, read-out: TGI
# [3] = test system: Lewis lung carcinoma cell line; assay: Antineoplastic activity against mouse LLC cells xenografted in C57BL/6 mouse assessed as tumor growth inhibition at 100 mg/kg/day measured on day 24; conditions: 576 h, read-out: TGI
# [4] = test system: Lewis lung carcinoma cell line; assay: Antineoplastic activity against mouse LLC cells xenografted in C57BL/6 mouse assessed as tumor growth inhibition at 100 mg/kg/day measured on day 16; conditions: 384 h, read-out: TGI
# [5] = test system: Lewis lung carcinoma cell line; assay: Antineoplastic activity against mouse LLC cells xenografted in C57BL/6 mouse assessed as tumor growth inhibition at 100 mg/kg/day measured on day 11; conditions: 264 h, read-out: TGI
# [6] = test system: Lewis lung carcinoma cell line; assay: Antineoplastic activity against mouse LLC cells xenografted in C57BL/6 mouse assessed as tumor growth inhibition at 100 mg/kg/day measured on day 21; conditions: 504 h, read-out: TGI
# [7] = test system: Lewis lung carcinoma cell line; assay: Antineoplastic activity against mouse LLC cells xenografted in C57BL/6 mouse assessed as tumor growth inhibition at 100 mg/kg/day measured on day 17; conditions: 408 h, read-out: TGI
# [8] = test system: Lewis lung carcinoma cell line; assay: Antineoplastic activity against mouse LLC cells xenografted in C57BL/6 mouse assessed as tumor growth inhibition at 100 mg/kg/day measured on day 23; conditions: 552 h, read-out: TGI
# [9] = test system: Lewis lung carcinoma cell line; assay: Antineoplastic activity against mouse LLC cells xenografted in C57BL/6 mouse assessed as tumor growth inhibition at 100 mg/kg/day measured on day 18; conditions: 432 h, read-out: TGI
# [10] = test system: Lewis lung carcinoma cell line; assay: Antineoplastic activity against mouse LLC cells xenografted in C57BL/6 mouse assessed as tumor growth inhibition at 100 mg/kg/day measured on day 12; conditions: 288 h, read-out: TGI
# [11] = Solubility of the compound in water; format: physicochemical; conditions: buffer
# Mus musculus [12] = assay: Toxicity in C57BL/6 mouse xenografted with mouse LLC cells assessed as body weight loss at 25 mg/kg/day, sc administered on day 9 to day 13 of tumor implantation; format: organism-based; set-up: route subcutaneous; conditions: in vivo
# Procedure, shortened: (§1)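 Body weight was tracked in C57BL/6 mice bearing subcutaneously inoculated LLC during therapy given daily from day 9 to day 13. A single 100 mg/kg dose of cyclophosphamide served as the cytostatic control group.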
# [13] = test system: Lewis lung carcinoma cell line; assay: Antineoplastic activity against mouse LLC cells xenografted in C57BL/6 mouse assessed as tumor growth inhibition at 50 mg/kg/day, ip administered on day 10 to day 14 of tumor implantation measured on day 14; format: functional; conditions: route intraperitoneal, read-out: TGI
# Procedure, shortened: (§2)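 Mice bore Lewis lung carcinoma (LLC) inoculated subcutaneously and received test agents intraperitoneally at 15–50 mg kg⁻¹ day⁻¹ from day 9 or day 10. A single 100 mg/kg cyclophosphamide dose was the cytostatic control. Tumor growth was followed as the group median, and TGI% was calculated from medians versus untreated controls. Significance was tested by nonparametric Kruskal–Wallis multiple comparison, p < 0.05.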
# Mus musculus [14] = assay: Toxicity in C57BL/6 mouse xenografted with mouse LLC cells assessed as body weight loss at 50 mg/kg/day, sc administered on day 9 to day 13 of tumor implantation; format: organism-based; set-up: route subcutaneous; conditions: in vivo
# Procedure, shortened: (§3)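 Mouse Lewis lung carcinoma (LLC) cells inoculated sc into mice. Daily dosing from day 9: 15 mg kg⁻¹ day⁻¹ through day 13 or 30 mg kg⁻¹ day⁻¹ through day 12; 25 or 50 mg kg⁻¹ day⁻¹ through day 13. Route is given as ip in tables and text but sc in figure legends. Body weight monitored for loss alongside tumor growth. Single 100 mg/kg cyclophosphamide dose as cytostatic control.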
# [15] = Toxicity in human erythrocytes assessed as hemolysis at 0.3 mM after 30 mins by spectrophotometric analysis; format: cell-based, Erythrocyte; conditions: read-out: Activity
# Procedure, shortened: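 Human erythrocyte suspension under isotonic conditions (pH 7.4, hematocrit 50%). Compound added across a concentration series and incubated 30 min at 37 °C before hemolysis was scored. Mean ± SD of three individual determinations. Statistics by Mann–Whitney U test, p < 0.05.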
# [16] = test system: Lewis lung carcinoma cell line; assay: Antineoplastic activity against mouse LLC cells xenografted in C57BL/6 mouse assessed as tumor growth inhibition at 50 mg/kg/day, ip administered on day 10 to day 14 of tumor implantation measured on day 21; format: functional; conditions: route intraperitoneal, read-out: TGI; procedure, shortened: as §2
# [17] = Dissociation constant, pKa of the compound in PBS buffer at 5 uM at pH 2 to 10 by UV-spectrophotometric analysis; format: physicochemical
# Procedure, shortened: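 UV spectrophotometric titration at a final compound concentration of 5 μM. At this concentration the absorbance–concentration relationship stayed linear. pKa was read from spectral changes across pH.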
# LoVo = assay: Cytotoxicity against human LoVo cells after 72 hrs by SRB assay; format: functional, cell-based
# Procedure, shortened: (§4)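 IC50 is the compound concentration giving 50% inhibition of cell proliferation. It was determined on normal mouse BALB/3T3 fibroblasts and on human A549, MCF-7 and LoVo cancer lines, with doxorubicin hydrochloride and DiMIQ as reference compounds.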
# KB = assay: Cytotoxicity against human KB cells after 72 hrs by SRB assay; format: functional, cell-based
# [18] = test system: Lewis lung carcinoma cell line; assay: Antineoplastic activity against mouse LLC cells xenografted in C57BL/6 mouse assessed as tumor growth inhibition at 50 mg/kg/day, ip administered on day 10 to day 14 of tumor implantation measured on day 19; format: functional; conditions: route intraperitoneal, read-out: TGI; procedure, shortened: as §2
# [19] = test system: Lewis lung carcinoma cell line; assay: Antineoplastic activity against mouse LLC cells xenografted in C57BL/6 mouse assessed as tumor growth inhibition at 25 mg/kg/day, ip administered on day 10 to day 14 of tumor implantation measured on day 17; format: functional; conditions: route intraperitoneal, read-out: TGI; procedure, shortened: as §2
# A549 = assay: Cytotoxicity against human A549 cells after 72 hrs by SRB assay; format: functional, cell-based; conditions: A549, 72 h; procedure, shortened: as §4
# [20] = test system: Lewis lung carcinoma cell line; assay: Antineoplastic activity against mouse LLC cells xenografted in C57BL/6 mouse assessed as tumor growth inhibition at 25 mg/kg/day, ip administered on day 10 to day 14 of tumor implantation measured on day 19; format: functional; conditions: route intraperitoneal, read-out: TGI; procedure, shortened: as §2
# Mus musculus [21] = assay: Toxicity in C57BL/6 mouse xenografted with mouse LLC cells at 25 to 50 mg/kg/day, ip administered on day 9 to day 13 of tumor implantation; format: organism-based; set-up: route intraperitoneal; conditions: in vivo; procedure, shortened: as §3
# [22] = test system: Lewis lung carcinoma cell line; assay: Antineoplastic activity against mouse LLC cells xenografted in C57BL/6 mouse assessed as tumor growth inhibition at 25 mg/kg/day, ip administered on day 10 to day 14 of tumor implantation measured on day 21; format: functional; conditions: route intraperitoneal, read-out: TGI; procedure, shortened: as §2
# [23] = test system: Lewis lung carcinoma cell line; assay: Antineoplastic activity against mouse LLC cells xenografted in C57BL/6 mouse assessed as tumor growth inhibition at 50 mg/kg/day, ip administered on day 10 to day 14 of tumor implantation measured on day 12; format: functional; conditions: route intraperitoneal, read-out: TGI; procedure, shortened: as §2
# Mus musculus [24] = assay: Toxicity in C57BL/6 mouse xenografted with mouse LLC cells assessed as body weight loss at 15 mg/kg/day, ip administered on day 9 to day 13 of tumor implantation; format: organism-based; set-up: route intraperitoneal; conditions: in vivo; procedure, shortened: as §1
# [25] = Octanol-water partition coefficient, log P of the compound in citric buffer at pH 2.5 by spectrophotometric analysis; format: physicochemical
# Procedure, shortened: (§5)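 Octanol–water partitioning, with log P defined as log(C_octanol/C_water). Compound in the aqueous phase was measured spectrophotometrically, and octanol content was obtained by subtracting the supernatant concentration from the total. Values are the mean of two independent experiments, each run in triplicate.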
# Mus musculus [26] = assay: Toxicity in C57BL/6 mouse xenografted with mouse LLC cells assessed as body weight loss at 30 mg/kg/day, sc administered on day 9 to day 12 of tumor implantation; format: organism-based; set-up: route subcutaneous; conditions: in vivo; procedure, shortened: as §3
# Mus musculus [27] = assay: Toxicity in C57BL/6 mouse xenografted with mouse LLC cells assessed as body weight loss at 15 mg/kg/day, sc administered on day 9 to day 13 of tumor implantation; format: organism-based; set-up: route subcutaneous; conditions: in vivo; procedure, shortened: as §1
# [28] = Octanol-water partition coefficient, log P of the compound in PBS buffer at pH 7.4 by spectrophotometric analysis; format: physicochemical; procedure, shortened: as §5
# MCF7 = assay: Cytotoxicity against human MCF7 cells after 72 hrs by SRB assay; format: functional, cell-based; conditions: MCF7, 72 h; procedure, shortened: as §4
# [29] = test system: Lewis lung carcinoma cell line; assay: Antineoplastic activity against mouse LLC cells xenografted in C57BL/6 mouse assessed as tumor growth inhibition at 50 mg/kg/day, ip administered on day 10 to day 14 of tumor implantation measured on day 24; format: functional; conditions: route intraperitoneal, read-out: TGI; procedure, shortened: as §2
# Mus musculus [30] = assay: Toxicity in C57BL/6 mouse xenografted with mouse LLC cells assessed as body weight loss at 30 mg/kg/day, ip administered on day 9 to day 12 of tumor implantation; format: organism-based; set-up: route intraperitoneal; conditions: in vivo; procedure, shortened: as §3
# [31] = test system: Lewis lung carcinoma cell line; assay: Antineoplastic activity against mouse LLC cells xenografted in C57BL/6 mouse assessed as tumor growth inhibition at 25 mg/kg/day, ip administered on day 10 to day 14 of tumor implantation measured on day 14; format: functional; conditions: route intraperitoneal, read-out: TGI; procedure, shortened: as §2
# [32] = test system: Lewis lung carcinoma cell line; assay: Antineoplastic activity against mouse LLC cells xenografted in C57BL/6 mouse assessed as tumor growth inhibition at 25 mg/kg/day, ip administered on day 10 to day 14 of tumor implantation measured on day 12; format: functional; conditions: route intraperitoneal, read-out: TGI; procedure, shortened: as §2
# [33] = test system: Lewis lung carcinoma cell line; assay: Antineoplastic activity against mouse LLC cells xenografted in C57BL/6 mouse assessed as tumor growth inhibition at 50 mg/kg/day, ip administered on day 10 to day 14 of tumor implantation measured on day 17; format: functional; conditions: route intraperitoneal, read-out: TGI; procedure, shortened: as §2
# [34] = test system: Lewis lung carcinoma cell line; assay: Antineoplastic activity against mouse LLC cells xenografted in C57BL/6 mouse assessed as tumor growth inhibition at 25 mg/kg/day, ip administered on day 10 to day 14 of tumor implantation measured on day 24; format: functional; conditions: route intraperitoneal, read-out: TGI; procedure, shortened: as §2
smiles,measurement,setting,value
O=P1(N(CCCl)CCCl)NCCCO1 (stereo not drawn) [CYCLOPHOSPHAMIDE ANHYDROUS],inhibition in vivo at 100 mg/kg/day,[1],40%
same,inhibition in vivo at 100 mg/kg/day,[2],36.8%
same,inhibition in vivo at 100 mg/kg/day,[3],0%
same,inhibition in vivo at 100 mg/kg/day,[4],31.9%
same,inhibition in vivo at 100 mg/kg/day,[5],49.8%
same,inhibition in vivo at 100 mg/kg/day,[6],21.3%
same,inhibition in vivo at 100 mg/kg/day,[7],37%
same,inhibition in vivo at 100 mg/kg/day,[8],30.4%
same,inhibition in vivo at 100 mg/kg/day,[9],12.5%
same,inhibition in vivo at 100 mg/kg/day,[10],24.1%
Cc1c2c3cc(NC(=O)CNC(=O)[C@@H]4CCCN4)ccc3nc-2n(C)c2ccccc12.Cl.Cl,solubility,[11],soluble
same,Activity,Mus musculus [12],<= 15%
same,inhibition in vivo at 50 mg/kg/day,[13],36.5%
same,Activity,Mus musculus [14],<= 15%
same,"hemolysis at 0.5 h, 300 µM",[15],9.97%
same,inhibition in vivo at 50 mg/kg/day,[16],32.5%
same,pKa at 5 µM,[17],7.3
same,IC50,LoVo,980 nM
same,IC50,KB,3730 nM
same,inhibition in vivo at 50 mg/kg/day,[18],33.1%
same,inhibition in vivo at 25 mg/kg/day,[19],0%
same,IC50,A549,1150 nM
same,inhibition in vivo at 25 mg/kg/day,[20],3.1%
same,Activity,Mus musculus [21],Non-toxic
same,inhibition in vivo at 25 mg/kg/day,[22],0%
same,inhibition in vivo at 50 mg/kg/day,[23],16.3%
same,Activity,Mus musculus [24],<= 15%
same,logP,[25],-1.9
same,Activity,Mus musculus [26],<= 15%
same,Activity,Mus musculus [27],<= 15%
same,logD,[28],-0.1
same,IC50,MCF7,1430 nM
same,inhibition in vivo at 50 mg/kg/day,[29],8.19%
same,Activity,Mus musculus [30],<= 15%
same,inhibition in vivo at 25 mg/kg/day,[31],11.6%
same,inhibition in vivo at 25 mg/kg/day,[32],12.9%
same,inhibition in vivo at 50 mg/kg/day,[33],18.5%
same,inhibition in vivo at 25 mg/kg/day,[34],0%
